ChEMBL document CHEMBL4257448, “Deciphering the origins of molecular toxicity of combretastatin A4 and its glycoconjugates: interactions with major drug transporters and their safety profiles in vitro and in vivo” (Medchemcomm, 2017)
In brackets after ≈: the same amount, converted by molar mass.

Key:
[1] = Cytotoxicity against HEK293FT cells expressing GLUT1 assessed as reduction in cell viability up to 20 uM; type: cell-based; conditions: human
HT-29 [2] = test: Cytotoxicity against human HT-29 cells assessed as reduction in cell viability after 72 hrs by MTT assay; type: functional, cell-based; conditions: HT-29, 72 h
How it was run: (§1)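 HT29 cells were cultured in RPMI-1640 with glutamine and 10% FBS, seeded at 2000–7500 cells/well, and exposed for 72 h to drug in DMSO (final DMSO <0.1%). MTT was added at 0.83 mg mL−1 final and incubated overnight, then cells were lysed in SDS/HCl and read at 570 nm. Survival was expressed as percent of drug-free control; five replicate wells.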

[3] = Cytotoxicity against HEK293FT cells assessed as reduction in cell viability up to 20 uM; type: cell-based; conditions: human
Mus musculus = test: Ratio of compound MTD to CA4 MTD in ip dosed DBA/2 mouse assessed as reduction in 15% body weight administered as daily dose for 3 days; type: ADME, organism-based; conditions: in vivo, 72 h
[4] = Ratio of CA4 aqueous solubility to test compound aqueous solubility; type: physicochemical; conditions: buffer
[5] = Aqueous solubility of the compound after 1 hrs by HPLC-UV method; type: physicochemical; conditions: deionized water
How it was run: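 Shaken in tubes at 25 °C for 1 h, protected from light, then filtered through 0.2 μm filters; filtrate diluted in deionized water and quantified by reversed-phase HPLC-UV (C18 column, room temperature, methanol/water 70:30 v/v, 1.0 mL min−1).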

[6] = Toxicity in ip dosed DBA/2 mouse assessed as reduction in 15% body weight administered as daily dose for 3 days; type: organism-based; conditions: in vivo
How it was run: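 Adult male DBA/2 mice were dosed i.p. at 10 mL kg−1, with 5 per group. Controls (n = 8) received saline. MTD was the dose allowing 15% median body-weight loss with no toxic deaths or marked change in general signs within 3 days.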

HT-29 [7] = test: […] for human HT-29 cells assessed as reduction in cell viability after 72 hrs by MTT assay; type: functional; how it was run: as §1

For `COc1ccc(/C=C\c2cc(OC)c(OC)c(OC)c2)cc1O[C@H]1O[C@H](CO)[C@@H](O)[C@H](O)[C@@H]1O`, which Activity [1] is on record?
The Activity was “Toxic”.

What about the IC50 (HT-29 [2]) of the same compound?
The IC50 was 11.4 µM.

And the Activity [3]?
The Activity was “Toxic”.

And the Ratio (Mus musculus)?
Its Ratio is 16.

What about the Ratio [4] of the same compound?
The Ratio was 1963.

And the solubility at 1 h [5]?
Its solubility at 1 h is 5890 µg/mL (≈ 12.3 mM).

And the MTD at 72 h [6]?
The MTD at 72 h was 400 mg/kg.

What about the “Ratio IC50” value (HT-29 [7]) of the same compound?
The value was 15.89.

Which Activity [1] does the source give for `COc1ccc(/C=C\c2cc(OC)c(OC)c(OC)c2)cc1O[C@@H]1O[C@H](CO)[C@H](O)[C@H](O)[C@H]1O` here?
The Activity was “Toxic”.

What about the IC50 (HT-29 [2]) of the same compound?
The IC50 was 39.3 µM.

And the Activity [3]?
Its Activity is “Toxic”.

What about the Ratio (Mus musculus) of the same compound?
The Ratio was 34.

What about the Ratio [4] of the same compound?
Its Ratio is 853.

What about the solubility at 1 h [5] of the same compound?
The solubility at 1 h was 2560 µg/mL (≈ 5.35 mM).

And the MTD at 72 h [6]?
The MTD at 72 h was 550 mg/kg.

And the “Ratio IC50” value (HT-29 [7])?
Its value is 54.61.
